From ChEMBL document CHEMBL4392836, “Second-generation aryl isonitrile compounds targeting multidrug-resistant Staphylococcus aureus” (Bioorg Med Chem, 2019)
In brackets after ≈: the same amount, converted by molar mass.

Experiments:
[1] = tested on: Staphylococcus aureus; assay: Antibacterial activity against methicillin-resistant Staphylococcus aureus NRS123 USA400 after 18 to 24 hrs by broth microdilution assay; type: functional
In short: (§1)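 CLSI broth microdilution with modifications. Bacteria cultured in TSB and exposed to compounds or control antibiotics in triplicate. Plates incubated aerobically at 37 °C for 18–24 h. MIC is the lowest concentration preventing visible growth.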

[2] = tested on: Escherichia coli; assay: Antibacterial activity against AcrAB-TolC deficient Escherichia coli […] after 18 to 24 hrs in presence of colistin by broth microdilution method; type: functional
In short: (§2)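 To permeabilize the outer membrane, CLSI broth microdilution in TSB (triplicate) was run with subinhibitory colistin: ¼ × MIC for A. baumannii, E. cloacae and E. coli strains, and P. aeruginosa; ½ × MIC for K. pneumoniae. Plates incubated aerobically at 37 °C for 18–24 h. MIC taken as the lowest concentration with no visible growth.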

[3] = tested on: Enterobacter cloacae; assay: Antibacterial activity against Enterobacter cloacae BAA1134 after 18 to 24 hrs by broth microdilution assay; type: functional
In short: (§3)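 Broth microdilution MIC per CLSI guidelines with modifications. Bacteria grown in TSB and exposed to compounds or control antibiotics in triplicate. Plates incubated aerobically at 37 °C for 18–24 h. MIC taken as the lowest concentration with no visible growth.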

[4] = tested on: Escherichia coli; assay: Antibacterial activity against Escherichia coli BW25113 after 18 to 24 hrs in absence of colistin by broth microdilution method; type: functional; in short: as §3
[5] = tested on: Enterobacter cloacae; assay: Antibacterial activity against Enterobacter cloacae BAA1134 after 18 to 24 hrs in presence of colistin by broth microdilution assay; type: functional; in short: as §2
[6] = tested on: Pseudomonas aeruginosa; assay: Antibacterial activity against Pseudomonas aeruginosa ATCC 15442 after 18 to 24 hrs by broth microdilution assay; type: functional; in short: as §3
[7] = tested on: Klebsiella pneumoniae; assay: Antibacterial activity against Klebsiella pneumoniae ATCC BAA-1705 after 18 to 24 hrs in presence of colistin by broth microdilution assay; type: functional; in short: as §2
[8] = tested on: Escherichia coli; assay: Antibacterial activity against AcrAB-TolC deficient Escherichia coli […] after 18 to 24 hrs in absence of colistin by broth microdilution method; type: functional; in short: as §3
[9] = tested on: Klebsiella pneumoniae; assay: Antibacterial activity against Klebsiella pneumoniae ATCC BAA-1705 after 18 to 24 hrs by broth microdilution assay; type: functional; in short: as §3
[10] = tested on: Escherichia coli; assay: Antibacterial activity against Escherichia coli BW25113 after 18 to 24 hrs in presence of colistin by broth microdilution method; type: functional; in short: as §2
[11] = tested on: Pseudomonas aeruginosa; assay: Antibacterial activity against Pseudomonas aeruginosa ATCC 15442 after 18 to 24 hrs in presence of colistin by broth microdilution assay; type: functional; in short: as §2
[12] = tested on: Acinetobacter baumannii; assay: Antibacterial activity against Acinetobacter baumannii BAA1605 after 18 to 24 hrs in presence of colistin by broth microdilution assay; type: functional; in short: as §2
[13] = tested on: Acinetobacter baumannii; assay: Antibacterial activity against Acinetobacter baumannii BAA1605 after 18 to 24 hrs by broth microdilution assay; type: functional; in short: as §3
[14] = Toxicity in wounded skin area of Balb/c mouse infected with methicillin-resistant Staphylococcus aureus USA300 at 2% administered topically twice daily for 5 consecutive days measured 4 times daily during compound dosing; conditions: in vivo, topical_or_ocular
In short: (§4)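 Female Balb/c mice with intradermal MRSA USA300 abscesses were treated topically twice daily for 5 days with a 2% suspension in petroleum jelly, alongside a vehicle group. Mice were checked at least four times daily during infection and treatment for adverse reactions. Wounds were examined for inflammation and toxicity.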

[15] = tested on: Mus musculus; assay: Induction of inflammation in wounded skin area of Balb/c mouse infected with methicillin-resistant Staphylococcus aureus USA300 at 2% administered topically twice daily for 5 consecutive days measured 4 times daily during compound dosing; type: organism-based; conditions: in vivo, topical_or_ocular; in short: as §4
[16] = tested on: Staphylococcus aureus; assay: Antibacterial activity against methicillin-resistant Staphylococcus aureus USA300 infected in Balb/c mouse assessed as reduction in bacterial burden in wounded skin area at 2% administered topically twice daily for 5 consecutive days measured 12 hrs post last dose relative to control; type: functional; set-up: scale not given: the % may be the effect or the level left
In short: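 Eight-week-old female Balb/c mice (n = 5 per group) received an intradermal injection of 40 μL of 1.32 × 10⁹ CFU/mL MRSA USA300. From abscess formation (~48 h), a 2% suspension in petroleum jelly was applied topically twice daily for 5 days, with a vehicle-only group. Mice were euthanized 12 h after the last dose. Wounds were homogenized in PBS, serially diluted and plated on mannitol salt agar (≥16 h, 37 °C). CFU reduction was calculated against vehicle.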

[17] = tested on: Enterococcus faecium; assay: Antibacterial activity against vancomycin-resistant Enterococcus faecium ATCC 700221 after 18 to 24 hrs by broth microdilution assay; type: functional
In short: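 Broth microdilution per CLSI with modifications. Cultured in BHI and exposed to compounds in triplicate. Incubated aerobically at 37 °C for 18–24 h. MIC read as the lowest concentration with no visible growth.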

[18] = Tmax in human at 625 mg, po; type: ADME; conditions: in vivo
[19] = tested on: Staphylococcus aureus; assay: Antibacterial activity against methicillin-resistant Staphylococcus aureus NRS119 after 18 to 24 hrs by broth microdilution assay; type: functional; in short: as §1
[20] = tested on: Staphylococcus aureus; assay: Antibacterial activity against vancomycin-resistant Staphylococcus aureus VRS11a after 18 to 24 hrs by broth microdilution assay; type: functional; in short: as §1
[21] = tested on: Streptococcus pneumoniae; assay: Antibacterial activity against penicillin-resistant Streptococcus pneumoniae ATCC 700677 after 18 to 24 hrs by broth microdilution assay; type: functional
In short: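 CLSI broth microdilution with modifications. Bacteria exposed to compounds in triplicate and incubated at 37 °C with 5% CO₂ for 18–24 h. MIC is the lowest concentration preventing visible growth.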

[22] = tested on: Staphylococcus epidermidis; assay: Antibacterial activity against methicillin-resistant Staphylococcus epidermidis NRS101 after 18 to 24 hrs by broth microdilution assay; type: functional; in short: as §1
[23] = Cmax in human at 625 mg, iv; type: ADME; set-up: dose 625 mg, route intravenous; conditions: in vivo
[24] = Clearance in human at 625 mg, iv; type: ADME; conditions: in vivo
[25] = Tmax in human at 625 mg, iv; type: ADME; conditions: in vivo
[26] = tested on: Staphylococcus aureus; assay: Antibacterial activity against vancomycin-resistant Staphylococcus aureus VRS10 after 18 to 24 hrs by broth microdilution assay; type: functional; in short: as §1
[27] = tested on: Staphylococcus aureus; assay: Antibacterial activity against methicillin-resistant Staphylococcus aureus NRS385 USA500 after 18 to 24 hrs by broth microdilution assay; type: functional; in short: as §1
[28] = tested on: Staphylococcus aureus; assay: Antibacterial activity against methicillin-resistant Staphylococcus aureus USA300 NRS384 after 18 to 24 hrs by broth microdilution assay; type: functional; in short: as §1
[29] = clinical; conditions: human, in vivo, iv, 625 mg
[30] = Cmax in human at 625 mg, po; type: ADME; set-up: dose 625 mg, route oral; conditions: in vivo
[31] = tested on: Staphylococcus aureus; assay: Antibacterial activity against methicillin-sensitive Staphylococcus aureus NRS107 after 18 to 24 hrs by broth microdilution assay; type: functional; in short: as §1

With N#Cc1ccc(CCc2ccncc2)cc1 the MIC [1] was 64 µM (≈ 13.3 µg/mL).

For N#Cc1ccc(CCc2cccc(C#N)c2)cc1, the MIC [1] was 32 µM (≈ 7.43 µg/mL).

Work on N#Cc1ccc(/C=C/c2ccc(C(F)(F)F)cc2)cc1 yielded an MIC [1] of 32 µM (≈ 8.74 µg/mL).

Work on COc1ccc(/C=C/c2ccc(C#N)cc2)cc1 yielded an MIC [1] of 32 µM (≈ 7.53 µg/mL).

With N#Cc1ccc(CCc2ccccn2)cc1 the MIC [1] was over 64 µM.

N#Cc1ccc(/C=C/c2ccccc2C#N)cc1 gave an MIC [1] of 16 µM (≈ 3.68 µg/mL).

N#Cc1ccc(CCc2ccccc2C#N)cc1 showed an MIC [1] of over 64 µM.

In the case of N#Cc1ccc(CCC2CCNc3ccccc32)cc1 (stereo not given), the MIC [1] is reported as 32 µM (≈ 8.4 µg/mL).

In the case of CC[C@H]1OC(=O)[C@H](C)[C@@H](O[C@H]2C[C@@](C)(OC)[C@@H](O)[C@H](C)O2)[C@H](C)[C@@H](O[C@@H]2O[C@H](C)C[C@H](N(C)C)[C@H]2O)[C@](C)(O)C[C@@H](C)C(=O)[C@H](C)[C@@H](O)[C@]1(C)O [ERYTHROMYCIN], the MIC [2] is reported as 0.5 µM, the MIC [3] is reported as over 64 µM and the MIC [4] is reported as 64 µM (≈ 47 µg/mL). It also gave an MIC [5] of 1 µM, an MIC [6] of over 64 µM and an MIC [7] of 16 µM. The MIC [8] was 2 µM (≈ 1.47 µg/mL), the MIC [9] was over 64 µM and the MIC [10] was 1 µM. For the same compound, the MIC [11] was 4 µM, the MIC [12] was 4 µM and the MIC [13] was 16 µM (≈ 11.7 µg/mL).

For CC(=O)O[C@H]1C[C@@]2(C)[C@@H](C[C@@H](O)[C@H]3[C@@]4(C)CC[C@@H](O)[C@@H](C)[C@@H]4CC[C@@]32C)/C1=C(\CCC=C(C)C)C(=O)O [FUSIDIC ACID], the Activity [14] was “Non-Toxic”, the Activity [15] was “Non-Toxic” and the Activity [16] was 77.78%.

CC(=O)NC[C@H]1CN(c2ccc(N3CCOCC3)c(F)c2)C(=O)O1 [LINEZOLID] gave an MIC [2] of 16 µM, an MIC [3] of over 64 µM and an MIC [17] of 0.5 µM (≈ 0.169 µg/mL). For the same compound, the Tmax [18] was 1.33 h, the MIC [1] was 1 µM (≈ 0.337 µg/mL) and the MIC [4] was over 64 µM. The MIC [19] was 32 µM (≈ 10.8 µg/mL), the MIC [20] was 2 µM (≈ 0.675 µg/mL) and the MIC [5] was 16 µM. For the same compound, the MIC [6] was over 64 µM, the MIC [7] was over 64 µM and the MIC [21] was 2 µM (≈ 0.675 µg/mL). It also gave an MIC [22] of 2 µM (≈ 0.675 µg/mL), a Cmax [23] of 13400 ng/mL and a clearance [24] of 1.74 mL/min/kg. For the same compound, the Tmax [25] was 0.5 h, the MIC [8] was 16 µM (≈ 5.4 µg/mL) and the MIC [9] was over 64 µM. For the same compound, the MIC [26] was 2 µM (≈ 0.675 µg/mL), the MIC [27] was 4 µM (≈ 1.35 µg/mL) and the MIC [28] was 2 µM (≈ 0.675 µg/mL). For the same compound, the MIC [10] was over 64 µM, the MIC [11] was over 64 µM and the half-life [29] was 4.4 h. It also gave a Cmax [30] of 12700 ng/mL, an MIC [12] of over 64 µM and an MIC [31] of 2 µM (≈ 0.675 µg/mL). For the same compound, the MIC [13] was over 64 µM.

Work on CN[C@H](CC(C)C)C(=O)N[C@H]1C(=O)N[C@@H](CC(N)=O)C(=O)N[C@H]2C(=O)N[C@H]3C(=O)N[C@H](C(=O)N[C@H](C(=O)O)c4cc(O)cc(O)c4-c4cc3ccc4O)[C@H](O)c3ccc(c(Cl)c3)Oc3cc2cc(c3O[C@@H]2O[C@H](CO)[C@@H](O)[C@H](O)[C@H]2O[C@H]2C[C@](C)(N)[C@H](O)[C@H](C)O2)Oc2ccc(cc2Cl)[C@H]1O [VANCOMYCIN] yielded an MIC [3] of over 64 µM, an MIC [17] of over 64 µM and an MIC [1] of 1 µM (≈ 1.45 µg/mL). The MIC [19] was 1 µM (≈ 1.45 µg/mL), the MIC [20] was over 64 µM and the MIC [6] was over 64 µM. For the same compound, the MIC [21] was 1 µM (≈ 1.45 µg/mL), the MIC [22] was 4 µM (≈ 5.8 µg/mL) and the MIC [9] was over 64 µM. For the same compound, the MIC [26] was over 64 µM, the MIC [27] was 1 µM (≈ 1.45 µg/mL) and the MIC [28] was 1 µM (≈ 1.45 µg/mL). The MIC [31] was 1 µM (≈ 1.45 µg/mL) and the MIC [13] was 32 µM (≈ 46.4 µg/mL).
